Data on 13 compounds can be found in ChEMBL document CHEMBL2176883, “Aminopiperidine sulfonamide Cav2.2 channel inhibitors for the treatment of chronic pain” (J Med Chem, 2012).

Usually inhibition stands for the change of the read-out against control, counted positive when it falls. By half-life is commonly meant how long it takes for the measured level to halve. High values mean slow decline, low ones rapid decline. The term bioavailability denotes the share of a dose that reaches the circulation, judged against a reference dose that is usually intravenous. A low value points to poor availability. In general, IC50 refers to the concentration that inhibits the measured activity by half.

Data set [1] addresses T1, Voltage-dependent N-type calcium channel subunit alpha-1B (Homo sapiens, UniProt Q00975). Briefly: Inhibition of Cav2.2 expressed HEK293 cells assessed as inhibition of calcium flux at 1 uM by FLIPR assay. Format: cell-based. Put shortly: (§1)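 Calcium influx was read with a calcium-sensitive dye on FLIPR Tetra in CBK cells expressing α1B-1, α2-δ and β3a with Kir2.3. Cells were preincubated with compound in 30 mM K+, then channels were opened by 1:1 addition of 140 mM K+ solution. Compounds were screened at 1 μM, then titrated over 10 points (0.001–30 μM) in quadruplicate, mean ± SD. Values are averages of n ≥ 3.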
A general note: Calcium flux is commonly read through the fluorescence of an indicator in the cells.
Target sequence in this assay (Q00975 whole entry, looked up): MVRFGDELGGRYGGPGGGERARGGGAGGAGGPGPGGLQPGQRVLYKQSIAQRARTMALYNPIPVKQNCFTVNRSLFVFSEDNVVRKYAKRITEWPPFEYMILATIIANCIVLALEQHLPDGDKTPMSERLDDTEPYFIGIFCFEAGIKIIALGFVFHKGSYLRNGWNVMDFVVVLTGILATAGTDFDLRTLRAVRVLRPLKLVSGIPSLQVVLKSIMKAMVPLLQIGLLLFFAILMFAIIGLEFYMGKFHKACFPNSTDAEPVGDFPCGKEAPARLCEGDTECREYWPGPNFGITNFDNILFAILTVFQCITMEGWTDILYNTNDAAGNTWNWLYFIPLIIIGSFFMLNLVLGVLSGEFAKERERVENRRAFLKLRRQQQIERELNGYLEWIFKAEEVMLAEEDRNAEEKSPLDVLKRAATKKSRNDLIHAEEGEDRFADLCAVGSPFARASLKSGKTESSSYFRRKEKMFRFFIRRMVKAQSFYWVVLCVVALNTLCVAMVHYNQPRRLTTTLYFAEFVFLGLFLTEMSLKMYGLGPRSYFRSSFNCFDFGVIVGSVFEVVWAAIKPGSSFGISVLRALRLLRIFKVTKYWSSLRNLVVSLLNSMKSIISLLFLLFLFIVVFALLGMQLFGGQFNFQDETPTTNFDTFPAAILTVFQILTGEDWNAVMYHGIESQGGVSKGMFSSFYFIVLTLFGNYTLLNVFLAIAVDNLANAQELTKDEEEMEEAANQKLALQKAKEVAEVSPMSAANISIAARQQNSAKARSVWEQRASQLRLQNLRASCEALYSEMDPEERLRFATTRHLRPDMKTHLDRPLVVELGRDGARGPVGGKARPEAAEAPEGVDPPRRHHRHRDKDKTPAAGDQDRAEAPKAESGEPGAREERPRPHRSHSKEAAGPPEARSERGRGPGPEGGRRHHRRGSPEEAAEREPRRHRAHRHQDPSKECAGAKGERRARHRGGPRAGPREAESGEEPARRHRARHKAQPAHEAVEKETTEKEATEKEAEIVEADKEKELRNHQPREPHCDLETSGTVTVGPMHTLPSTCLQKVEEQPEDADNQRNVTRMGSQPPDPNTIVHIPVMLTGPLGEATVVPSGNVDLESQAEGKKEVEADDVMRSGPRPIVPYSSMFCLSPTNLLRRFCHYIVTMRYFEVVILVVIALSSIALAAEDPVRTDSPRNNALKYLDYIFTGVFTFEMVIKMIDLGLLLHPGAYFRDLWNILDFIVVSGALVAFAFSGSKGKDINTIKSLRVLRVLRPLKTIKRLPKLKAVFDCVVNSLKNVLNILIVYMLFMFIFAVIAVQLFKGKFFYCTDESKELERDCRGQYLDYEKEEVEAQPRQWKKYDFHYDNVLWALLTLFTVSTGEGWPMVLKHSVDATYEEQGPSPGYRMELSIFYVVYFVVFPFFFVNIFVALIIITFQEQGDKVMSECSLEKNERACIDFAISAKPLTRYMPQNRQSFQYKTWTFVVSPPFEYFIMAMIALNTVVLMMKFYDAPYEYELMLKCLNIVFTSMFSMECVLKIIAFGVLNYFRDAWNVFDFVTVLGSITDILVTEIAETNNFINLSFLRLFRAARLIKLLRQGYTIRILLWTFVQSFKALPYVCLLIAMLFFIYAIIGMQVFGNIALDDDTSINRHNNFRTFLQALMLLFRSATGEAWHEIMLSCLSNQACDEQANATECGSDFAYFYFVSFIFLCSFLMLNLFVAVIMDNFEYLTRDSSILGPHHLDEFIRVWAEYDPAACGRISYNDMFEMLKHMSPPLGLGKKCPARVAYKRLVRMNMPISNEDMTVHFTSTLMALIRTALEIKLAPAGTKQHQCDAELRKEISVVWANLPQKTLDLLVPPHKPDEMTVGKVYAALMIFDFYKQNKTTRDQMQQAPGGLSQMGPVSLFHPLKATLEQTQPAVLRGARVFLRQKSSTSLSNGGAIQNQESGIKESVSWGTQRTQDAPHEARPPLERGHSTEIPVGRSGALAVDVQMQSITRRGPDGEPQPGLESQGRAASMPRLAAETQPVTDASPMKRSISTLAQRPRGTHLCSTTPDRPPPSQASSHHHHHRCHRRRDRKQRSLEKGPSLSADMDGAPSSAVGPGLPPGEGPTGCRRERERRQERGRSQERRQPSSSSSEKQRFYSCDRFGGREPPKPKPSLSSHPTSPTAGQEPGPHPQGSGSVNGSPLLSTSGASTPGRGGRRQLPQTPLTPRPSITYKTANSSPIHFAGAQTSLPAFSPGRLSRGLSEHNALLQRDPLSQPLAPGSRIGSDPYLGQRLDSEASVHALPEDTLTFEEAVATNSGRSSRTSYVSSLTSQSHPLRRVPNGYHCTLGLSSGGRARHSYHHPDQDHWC

For data set [2], the target named is T2, Cav1.2 (Homo sapiens, UniProt Q13936). Briefly: Inhibition of Cav1.2 assessed as inhibition of calcium flux at 3 uM by cell based FLIPR assay. Put shortly: (§2)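 Cav1.2 counterscreen using a related calcium-influx FLIPR assay, run as % inhibition at single concentrations or as a titration.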
T2 sequence (Q13936 whole entry): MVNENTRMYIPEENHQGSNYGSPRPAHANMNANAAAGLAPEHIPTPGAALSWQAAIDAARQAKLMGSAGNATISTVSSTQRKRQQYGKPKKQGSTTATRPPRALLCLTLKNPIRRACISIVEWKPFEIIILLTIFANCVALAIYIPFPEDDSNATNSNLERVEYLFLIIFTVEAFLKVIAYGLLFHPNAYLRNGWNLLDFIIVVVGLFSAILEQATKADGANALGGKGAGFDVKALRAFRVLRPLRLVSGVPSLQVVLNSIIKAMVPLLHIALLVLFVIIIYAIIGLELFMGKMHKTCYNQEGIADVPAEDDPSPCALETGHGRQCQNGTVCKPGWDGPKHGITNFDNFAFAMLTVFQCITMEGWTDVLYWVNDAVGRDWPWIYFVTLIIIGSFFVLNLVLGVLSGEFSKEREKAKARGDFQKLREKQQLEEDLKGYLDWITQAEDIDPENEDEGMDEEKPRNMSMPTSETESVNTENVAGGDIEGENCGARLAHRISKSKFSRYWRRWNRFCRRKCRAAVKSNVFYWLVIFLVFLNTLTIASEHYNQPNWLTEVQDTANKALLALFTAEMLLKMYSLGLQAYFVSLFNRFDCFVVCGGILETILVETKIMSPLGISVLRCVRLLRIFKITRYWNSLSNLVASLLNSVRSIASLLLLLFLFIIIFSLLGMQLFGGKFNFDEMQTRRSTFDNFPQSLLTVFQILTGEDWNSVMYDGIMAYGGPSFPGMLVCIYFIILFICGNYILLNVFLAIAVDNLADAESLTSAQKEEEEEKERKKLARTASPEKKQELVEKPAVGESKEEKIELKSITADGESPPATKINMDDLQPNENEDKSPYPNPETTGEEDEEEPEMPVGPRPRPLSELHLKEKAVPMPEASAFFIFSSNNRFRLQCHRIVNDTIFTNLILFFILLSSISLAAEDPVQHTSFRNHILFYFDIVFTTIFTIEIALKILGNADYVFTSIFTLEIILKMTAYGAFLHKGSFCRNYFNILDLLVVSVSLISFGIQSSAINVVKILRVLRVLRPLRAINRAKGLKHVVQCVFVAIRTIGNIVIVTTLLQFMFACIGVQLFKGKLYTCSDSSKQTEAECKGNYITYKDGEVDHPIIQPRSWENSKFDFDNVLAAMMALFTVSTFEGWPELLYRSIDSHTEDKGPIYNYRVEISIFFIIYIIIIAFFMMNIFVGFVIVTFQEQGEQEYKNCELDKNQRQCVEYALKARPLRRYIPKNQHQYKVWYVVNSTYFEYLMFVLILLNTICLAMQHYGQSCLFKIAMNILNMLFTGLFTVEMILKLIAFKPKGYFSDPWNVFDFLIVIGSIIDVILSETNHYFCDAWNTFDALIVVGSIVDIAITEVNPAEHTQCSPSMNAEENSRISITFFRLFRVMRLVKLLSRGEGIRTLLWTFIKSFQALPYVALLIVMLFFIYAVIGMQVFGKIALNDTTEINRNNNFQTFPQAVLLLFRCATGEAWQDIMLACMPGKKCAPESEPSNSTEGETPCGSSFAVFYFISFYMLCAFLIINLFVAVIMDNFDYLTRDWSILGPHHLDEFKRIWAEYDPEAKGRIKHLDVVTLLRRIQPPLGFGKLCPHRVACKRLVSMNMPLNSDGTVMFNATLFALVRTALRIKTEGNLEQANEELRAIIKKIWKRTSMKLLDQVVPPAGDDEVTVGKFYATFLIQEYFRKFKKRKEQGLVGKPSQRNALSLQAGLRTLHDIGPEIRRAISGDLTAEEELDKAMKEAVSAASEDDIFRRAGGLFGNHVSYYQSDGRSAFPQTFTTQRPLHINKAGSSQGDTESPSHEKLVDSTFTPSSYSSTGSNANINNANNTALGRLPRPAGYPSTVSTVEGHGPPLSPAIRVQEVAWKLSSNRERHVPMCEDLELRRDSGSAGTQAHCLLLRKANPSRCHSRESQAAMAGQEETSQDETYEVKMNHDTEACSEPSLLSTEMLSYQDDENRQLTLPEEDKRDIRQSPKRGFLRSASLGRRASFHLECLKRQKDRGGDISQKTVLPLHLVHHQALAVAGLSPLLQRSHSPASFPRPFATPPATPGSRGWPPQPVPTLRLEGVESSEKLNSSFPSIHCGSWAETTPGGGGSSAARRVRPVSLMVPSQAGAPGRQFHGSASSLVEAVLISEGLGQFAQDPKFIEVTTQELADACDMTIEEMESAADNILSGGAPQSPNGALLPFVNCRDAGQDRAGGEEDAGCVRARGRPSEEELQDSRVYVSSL
In data set [3] the target is T2, Cav1.2. Briefly: Inhibition of Cav1.2 assessed as inhibition of calcium flux at 1 uM by cell based FLIPR assay. A digest of the protocol:
as §2

Data set [4] is described as follows: Plasma concentration in rat complete Freund's adjuvant-induced pain model at 30 mg/kg, po after 3 hrs. Type of data set: ADME, organism-based. Details: dose 30 mg/kg, route oral. Put shortly: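 Satellite rats in CFA inflammatory pain study, 30 mg/kg po; plasma exposure (μM) at 3 h, n = 2, standard deviation.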
For data set [5], the system named is Rattus norvegicus. Briefly: Antinociceptive activity in rat assessed as reversal of complete Freund's adjuvant-induced pain at 30 mg/kg, po after 3 hrs. Type of data set: functional. Put shortly: (§3)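 In the rat CFA inflammatory pain model, compound was given orally at 30 mg/kg and allodynia was read at 1 and 3 h postdose. Average % reversal = (postdose − predose)/(preinjury − predose) for each rat, n = 6. Plasma exposure at 3 h was measured in satellite rats (n = 2).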

Data set [6] concerns Rattus norvegicus. Briefly: Antinociceptive activity in rat assessed as reversal of complete Freund's adjuvant-induced pain at 30 mg/kg, po after 1 hr. Format: functional. Put shortly: as §3
Data set [7] in a line: Half life in rat at 3 mg/kg, po and 1 mg/kg, iv. The note with it: in vivo. Type of data set: ADME, organism-based. Put shortly: (§4)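 Rat pharmacokinetics from iv and po arms: 0.6 mg/kg iv with 1.8 mg/kg po, or 1 mg/kg iv with 3 mg/kg po. AUC was normalized to po dose (μM·h·kg/mg). Clearance (mL/min/kg) and half-life come from the iv arm, and F% is oral bioavailability.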

The nature of data set [8]: Plasma clearance in rat at 3 mg/kg, po and 1 mg/kg, iv. Format: ADME, organism-based. Put shortly: as §4
Data set [9] deals with Rattus norvegicus. Briefly: Dose normalized AUC in rat at 3 mg/kg, po and 1 mg/kg, iv. Format: ADME, organism-based. Particulars: in vivo. Put shortly: as §4
A short description of data set [10]: Oral bioavailability in rat at 3 mg/kg. Format: ADME, organism-based. The note with it: in vivo. A digest of the protocol:
as §4

Data set [11] can be described thus: Metabolic stability in rat liver microsomes assessed as compound remaining at 1 uM after 1 hr. The note with it: read-out: Stability. Format: ADME, Microsome. Put shortly:
(§5)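 Compound at 1 μM was incubated with human or rat liver microsomes (1 mg/mL) for 1 h, and the percentage of parent remaining was determined.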
(Liver microsomes are a subcellular fraction often used to study metabolism.)

The nature of data set [12]: Metabolic stability in human liver microsomes assessed as compound remaining at 1 uM after 1 hr. Format: ADME, Microsome. The note with it: read-out: Stability. Put shortly: as §5
Data set [13] concerns the target T3, hERG (Homo sapiens, UniProt Q12809). Briefly: Displacement of [35S]-MK-0499 from human ERG at 10 uM. Particulars: probe [35S]-MK-0499. A digest of the protocol:
(§6)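 hERG binding was measured as displacement of 35S-labeled MK-0499 at single test concentrations.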
(Loss of bound radioactivity is the signal in a displacement assay; it reports binding, not function.)

Data set [14] concerns the target T3, hERG. Briefly: Displacement of [35S]-MK-0499 from human ERG at 1 uM. Particulars: probe [35S]-MK-0499. Put shortly: as §6
For data set [15], the target named is T1, Voltage-dependent N-type calcium channel subunit alpha-1B. Briefly: Inhibition of Cav2.2 expressed HEK293 cells assessed as inhibition of calcium flux by FLIPR assay in presence of 30 mM of potassium. Format: cell-based. Put shortly: as §1
Target sequence in this assay (Q00975 whole entry): as the sequence (Q00975 whole entry, looked up) above
Data set [16] concerns Mus musculus. Briefly: Antinociceptive activity in Cav2.2 deficient mouse SNL neuropathic pain model assessed as reversal of mechanical allodynia at 30 mg/kg, po after 2 hrs. Format: functional. A digest of the protocol:
(§7)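 Cav2.2+/+ and Cav2.2−/− mice underwent spinal nerve ligation, then got a single 30 mg/kg oral dose. Mechanical allodynia was scored 2 h postdose.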

The test system of data set [17] is Mus musculus. Briefly: Antinociceptive activity in Cav2.2 expressing wild type mouse SNL neuropathic pain model assessed as reversal of mechanical allodynia at 30 mg/kg, po after 2 hrs. Format: functional. Put shortly: as §7
The test system of data set [18] is Rattus norvegicus. Briefly: Analgesic activity in rat SNL neuropathic pain model assessed as reversal of mechanical allodynia at 10 mg/kg, po after 1 hr. Type of data set: functional.
Data set [19] is described as follows: Oral bioavailability in rat. Format: ADME, organism-based. The note with it: in vivo. Put shortly:
as §4

Data set [20] can be described thus: Plasma clearance in rat. Format: ADME, organism-based. A digest of the protocol: as §4
Data set [21] deals with Rattus norvegicus. Briefly: Dose normalized AUC in po dosed rat. Type of data set: ADME, organism-based. Particulars: in vivo. A digest of the protocol:
as §4

Data set [22] deals with T1, Voltage-dependent N-type calcium channel subunit alpha-1B. Briefly: Inhibition of Cav2.2 expressed HEK293 cells assessed as inhibition of calcium flux by FLIPR assay in presence of 4 mM of potassium. Type of data set: cell-based. Put shortly:
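HEK-293-derived CBK cells coexpress α1B-1, α2-δ and β3a with Kir2.3. Compound was incubated in 4 mM K+ bath, holding about −90 mV. Ca2+ influx was read with a Ca-sensitive dye on FLIPR Tetra. Ten-point titrations ran 0.001–30 μM in quadruplicate, averaged ± SD to give IC50.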
Target sequence in this assay (Q00975 whole entry): as the sequence (Q00975 whole entry, looked up) above

The target of data set [23] is Voltage-dependent L-type calcium channel subunit alpha-1C (Homo sapiens, UniProt Q13936). Briefly: Inhibition of Cav1.2 assessed as inhibition of calcium flux by cell based FLIPR assay. A digest of the protocol:
as §2

Sequence of Voltage-dependent L-type calcium channel subunit alpha-1C (Q13936 whole entry): as the sequence (Q13936 whole entry) above

As for `NC(=O)c1cccc(C(=O)N2CCC(N(C3CC3)S(=O)(=O)c3cccc(C(F)(F)F)c3)CC2)c1`, the inhibition in data set [1] stood at 0%.
For the compound `NC(=O)c1ccccc1C(=O)N1CCC(N(C2CC2)S(=O)(=O)c2cccc(C(F)(F)F)c2)CC1`, the inhibition at 3 µM in [2] worked out at 17%. Also, in data set [3], the inhibition at 1 µM is 11%. Moreover, the inhibition in [1] amounted to 15%.
`CS(=O)(=O)c1ccccc1C(=O)N1CCC(N(C2CC2)S(=O)(=O)c2cccc(C(F)(F)F)c2)CC1`: the concentration at 3 h in data set [4] is 2400 nM. In addition, the Activity came out at 45% in [5] and 47% in data set [6]. The half-life in [7] was 54.6 min. For the same compound, the clearance in data set [8] was determined as 36 mL/min/kg. In addition, in data set [9], the AUC/dose is 1.06 µM·kg·h/mg. Further, the bioavailability in data set [10] was found to be 100%. For the same compound, the remaining at 1 h, 1 µM was 45% in [11] and 73% in data set [12]. Moreover, the inhibition at 3 µM in data set [2] worked out at 39%. Also, the inhibition at 1 µM stood at 19% in data set [3] and 1% in data set [14]. This compound yielded an inhibition at 10 µM in data set [13] of 67%. The IC50 in data set [15] was found to be 0.66 µM.
Take `CS(=O)(=O)c1ccc(F)cc1C(=O)N1CCC(N(C2CC2)S(=O)(=O)c2cc(C(F)(F)F)ccc2F)CC1`: the half-inhibitory concentration (IC50) in data set [15] stood at 2.5 µM.
Regarding `NC(=O)c1ccc(C(=O)N2CCC(N(C3CC3)S(=O)(=O)c3cccc(C(F)(F)F)c3)CC2)cc1`, the inhibition at 3 µM in data set [2] was found to be 0%. Further, the inhibition at 1 µM in data set [3] was 0%. Also, the inhibition in data set [1] was 12%.
`NCC1(CC(=O)O)CCCCC1` [GABAPENTIN]: the Activity in data set [16] amounted to 48%; in data set [17] it was 71%.
Consider `COc1ccc2cc([C@H](C)C(=O)O)ccc2c1` [NAPROXEN], for which the Activity in data set [18] was 47%.
`CCCN(C1CCN(Cc2c(OC)cccc2OC)CC1)S(=O)(=O)c1cccc(C(F)(F)F)c1`: the bioavailability in data set [19] worked out at 4%. The clearance in data set [20] was found to be 169 mL/min/kg. The AUC/dose in [21] turned out to be 0.007 µM·kg·h/mg. Further, the IC50 in data set [22] stood at 4.8 µM; in data set [23], 3.2 µM; in data set [15], 0.12 µM. In data set [14], this compound returned an inhibition at 1 µM of 91%.
For the compound `CS(=O)(=O)c1cccc(S(=O)(=O)N(C2CC2)C2CCN(C(=O)c3cc(F)ccc3S(C)(=O)=O)CC2)c1`, the inhibition in data set [1] was 0%.
As to `COc1cccc(OC)c1CN1CCC(N(C2CC2)S(=O)(=O)c2cccc(C(F)(F)F)c2)CC1`, 1 µM produced 70% inhibition in data set [14]. For the same compound, in [15], the half-inhibitory concentration (IC50) came to 0.06 µM.
Regarding `CS(=O)(=O)c1ccc(F)cc1C(=O)N1CCC(N(C2CC2)S(=O)(=O)c2cccc(OC(F)(F)F)c2)CC1`, the IC50 in [15] turned out to be 1.1 µM.
As to `CS(=O)(=O)c1ccc(F)cc1C(=O)N1CCC(N(C2CC2)S(=O)(=O)c2ccc(C(F)(F)F)cc2)CC1`, the inhibition in data set [1] is 1%.
Consider `C[C@@H](O)[C@@H]1NC(=O)[C@H](Cc2ccc(O)cc2)NC(=O)[C@@H]2C[C@@H](O)CN2C(=O)[C@H](CC(N)=O)NC(=O)[C@@H]2CSSC[C@@H]3NC(=O)[C@H](CO)NC(=O)[C@H](CO)NC(=O)CNC(=O)[C@@H]4C[C@@H](O)CN4C(=O)[C@H](CO)NC(=O)[C@H](CCCCN)NC(=O)[C@@H](N)CSSC[C@H](NC(=O)[C@H](CSSC[C@@H](C(=O)N[C@@H](Cc4ccc(O)cc4)C(N)=O)NC(=O)[C@H](CCCN=C(N)N)NC(=O)[C@H](CCCCN)NC1=O)NC(=O)[C@H](CC(N)=O)NC(=O)[C@H](Cc1ccc(O)cc1)NC(=O)[C@H](CO)NC(=O)[C@H]([C@@H](C)O)NC(=O)[C@@H]1C[C@@H](O)CN1C(=O)[C@H](CO)NC3=O)C(=O)N[C@@H](CCCN=C(N)N)C(=O)N[C@@H](CO)C(=O)N2`, for which the IC50 in data set [22] is 0.02 µM; in data set [15] it was 0.04 µM.
